# Screens from PubChem.
# The list is not random: actives were taken first. Their share in the collection is about 12%.
# PKD1 inh: PKD1 (human) kinase inhibition; actives 0.056% (n = 200,000); PKD1 kinase fluorescence polarization assay; inhibition, % (no concentration beside the values); Q15139; AID 797
# Wee1 degr inh: blocks degradation of human Wee1 kinase. P30291. HeLa Luc-Wee1K328M stability, luciferase luminescence; 100% = proteasome inhibitor MG132 effect. reporter increase, % at 5 µM. actives 1.2% (n = 220,000);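 active = activation above the mean of all tested compounds plus 3 SD, set per screening run, cut at about 8.8% in these data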;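 also: cells exposed to compound for 20 h before luminescence read; 0% = DMSO alone and 100% = MG132 at 30 µM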
# Target sequence (P30291 whole entry K328M): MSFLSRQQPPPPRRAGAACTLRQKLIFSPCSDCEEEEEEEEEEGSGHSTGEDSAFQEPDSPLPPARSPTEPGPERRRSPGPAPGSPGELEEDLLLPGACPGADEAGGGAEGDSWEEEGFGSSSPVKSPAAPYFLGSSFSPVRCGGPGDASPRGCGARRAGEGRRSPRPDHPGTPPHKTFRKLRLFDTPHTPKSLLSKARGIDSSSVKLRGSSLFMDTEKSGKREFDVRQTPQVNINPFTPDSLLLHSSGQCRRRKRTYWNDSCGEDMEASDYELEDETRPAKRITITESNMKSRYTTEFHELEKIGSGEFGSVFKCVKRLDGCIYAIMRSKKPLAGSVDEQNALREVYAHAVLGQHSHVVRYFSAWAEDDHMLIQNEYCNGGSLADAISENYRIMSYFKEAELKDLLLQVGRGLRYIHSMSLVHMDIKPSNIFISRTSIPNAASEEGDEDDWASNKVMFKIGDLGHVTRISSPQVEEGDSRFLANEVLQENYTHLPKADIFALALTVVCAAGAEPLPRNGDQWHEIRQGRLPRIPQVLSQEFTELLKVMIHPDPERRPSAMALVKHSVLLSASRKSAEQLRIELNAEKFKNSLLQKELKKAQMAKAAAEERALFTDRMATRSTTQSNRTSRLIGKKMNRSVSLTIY
# CHOP inhibitor: blocks CHOP induction under ER stress | CHO-K1 CHOP-promoter luciferase, tunicamycin-induced, 15-18 h | inhibition, % at 10 µM | actives 3.8% (n = 220,000);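 active = compounds that reduced the stress-induced luciferase reporter signal by more than about 70% of percent inhibition, limit read from the data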;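 also: 0% = tunicamycin plus vehicle and 100% = wells without tunicamycin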
# Arbovirus inh: arbovirus infection inhibition; arbovirus infection cell-based antiviral screen; inhibition, % at 10 µM; actives 0.37% (n = 200,000); AID 1251; in the data active = inhibition above about 30%
# Rad51 HR inh: Rad51 (human) homologous recombination inhibition. hRad51 DNA strand exchange, fluorescence dequenching. AID 1385. actives 0.085% (n = 200,000). Q06609. inhibition, % at 10 µM;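 active = inhibition above 40% at the single screening dose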;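 also: 0% = DMSO control wells and 100% = blanks with heterologous ssDNA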
#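 System: human Rad51 nucleoprotein filaments preassembled on unlabelled ssDNA. Reagent: labelled 47-mer dsDNA for strand exchange. Schedule: 30-min compound preincubation and 15-min exchange, both room temperature. Measured by: FRET fluorescence dequenching, excitation 485 nm, emission 520 nm. Read-out: Fluorescence-based percent inhibition, control- and blank-normalised. Benchmarks: plate controls and plate blanks.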
# Lmaj promast: inhibitors of Leishmania major promastigote growth. inhibition, % at 10 µM. AID 1063. Leishmania major promastigotes, resazurin fluorescence viability. actives 9% (n = 200,000);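 also: promastigotes grown with compound for 44 hours at 28 °C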
# CHOP confirm: confirmation of CHOP induction inhibitors | shares compounds with CHOP inhibitor | inhibition, % at 10 µM | AID 504437 | actives 45% (n = 2,100) | CHO-CHOP promoter luciferase reporter, tunicamycin-induced, luminescence;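 active = mean of three repeat readings of reporter signal inhibition above a set limit, cut at about 70% in these data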;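 also: 0% = tunicamycin plus vehicle and 100% = wells lacking tunicamycin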
# * marks the source's active call; other numbers are inactive results; . = not tested or not shown; ! = a repeat was not active. Rule as the data show it, unless noted: active = inhibition above about 50%; inactive = the rest.
SMILES,PKD1 inh,Wee1 degr inh,CHOP inhibitor,Arbovirus inh,Rad51 HR inh,Lmaj promast,CHOP confirm
OCCC1CN(Cc2cccn2-c2cccnc2)CCN1C1CCCC1 (stereo unspecified),.,-0.4,0.6,.,.,.,.
Cn1nc(-c2ccccc2)cc1NC(=O)Nc1ccc(C(C)(C)C)cc1,.,-3.1,105.4*,.,4.3,.,81.1*
CCn1cc([N+](=O)[O-])c(C(=O)N2N=C(c3ccc(O)c(OC)c3)CC2c2ccccc2O)n1 (stereo unspecified),-6.2,-0.6,34.8,-15.1,11.1,9.6,.
CCCOC(=O)c1cccc(Nc2nc(-c3cccnc3)nc3ccccc23)c1,-7.5,1.5,96.5*,-16.8,5.9,55.5*,56.4
CCN1C=CC(=C2C(=O)c3ccccc3C2=O)C=C1,2.4,-2.0,99.7*,-10.5,-1.8,15.8,115.1*
COc1cc(NC(=O)Nc2ccccc2OC)c(OC)cc1NC(=O)CN1CCCCC1,-15.7,-0.9,2.9,-1.0,3.9,23.3,.
CCOc1ccc2[nH]c3c(N4CCN(c5ccccn5)CC4)ncnc3c2c1,-6.0,-1.7,30.4,8.2,-8.3,27.7,.
CC1CN(c2ccc([N+](=O)[O-])cn2)CC(C)O1 (stereo unspecified),.,-2.1,5.8,.,0.1,.,.
O=C(Cc1ccc([N+](=O)[O-])cc1)N1CCCCCC1,0.7,3.6,0.7,9.8,16.7,-6.6,.
CCCCN=c1scc(-c2ccc3c(c2)NC(=O)CO3)n1N=C1CCCC1,-5.7,1.0,106.0*,-27.0,4.2,46.7,105.1*
O=C(Nc1ccc(Cl)cc1)Nc1ccc(N2CCCC2)c(S(=O)(=O)Nc2ccccc2Cl)c1,-6.6,0.4,99.5*,-12.2,-4.8,100.2*,73.2*
CCOC(=O)c1c(NC(C)=O)sc2c(OCC(O)CNC(C)(C)C)c(Br)ccc12 (stereo unspecified),3.2,-0.2,105.3*,-30.5,14.0,100.5*,62.5
CC1(C)CC(=O)C(=Cc2cn(-c3ccccc3)nc2-c2ccc(Cl)cc2)C(=O)C1,-9.5,0.0,104.7*,-35.1,-2.8,68.7*,68.3
Cc1[nH]n2c(=O)c3c(nc2c1-c1cccc2ccccc12)CCC3,8.5,3.6,11.4,-23.9,2.2,-2.0,.
CCN1CCN(CC(O)COc2ccc(C(C)=O)cc2)CC1 (stereo unspecified),-0.1,2.8,37.5,-1.1,6.8,7.6,.
CC1C/C(=C/c2ccncc2)C(=O)/C(=C/c2ccncc2)C1 (stereo unspecified),6.5,6.7,99.3*,-27.8,-9.0,100.6*,-59.0
CC1=NOC(=O)/C1=C\c1ccc(-c2cccc(Cl)c2)o1,1.0,-0.4,101.9*,-34.2,1.4,97.3*,-52.1
Cc1nn(-c2ccccc2)c2c1C(c1ccc(F)cc1F)C(C#N)=C(N)O2 (stereo unspecified),-8.4,3.5,99.5*,-0.7,1.7,21.6,17.3
CN(C)CCCNCCCCNC(=O)/C=N/O,-6.8,-0.2,12.3,3.5,.,-1.3,.
COc1ccc(C2=CC(=O)N(Nc3ccccc3)C2=O)cc1,-1.9,2.1,101.4*,-24.1,-3.4,7.4,-19.5
CN(c1ccccc1)C1CCCCC1NS(=O)(=O)c1ccc(Cl)cc1 (stereo unspecified),3.8,1.2,96.2*,-11.8,.,35.3,26.6
CCOC(=O)C1=C(N)Oc2c(c(=O)[nH]c3ccccc23)C1c1ccccc1 (stereo unspecified),-5.6,4.3,96.8*,-16.1,-17.0,8.3,-4.5
CC(C)COc1ccc(/C(=N/O)c2ccccc2)cc1,-3.2,-2.0,107.4*,1.1,5.2,-0.4,92.5*
Cc1nc2ccccc2c(-c2ccccc2)c1CC(=O)O,-8.8,-2.1,1.8,-9.8,0.9,-3.9,.
CCC(=O)Nc1ccc(NC(=O)CN2CCCC(C)C2)c(Cl)c1 (stereo unspecified),11.8,1.2,1.4,-0.1,-3.6,-5.1,.
SMILES,PKD1 inh,Wee1 degr inh,CHOP inhibitor,Arbovirus inh,Rad51 HR inh,Lmaj promast,CHOP confirm
OC[C@@H](O)[C@H](O)C(/C=N/Nc1ccccc1)=N\Nc1ccccc1,.,-0.4,0.1,.,7.6,.,.
CCN1C(=O)N[C@@H](c2ccccc2)[C@@H](C(=O)OC)[C@H]1C,.,.,.,.,-5.1,.,.
COC(=O)Cn1c2ccc(OC)cc2c2nc(C)sc21,.,-2.5,4.9,.,-1.3,.,.
N#C/C(=C\c1ccc(OC(=O)c2ccc(Br)s2)cc1)c1nc2ccccc2[nH]1,5.9,1.9,100.0*,-1.1,1.0,2.5,39.4
Cc1cc(C)n2nc(SCCCC(=O)c3ccc(F)cc3)nc2n1,-4.2,-2.5,-7.9,13.6,-8.9,-10.2,.
Cc1ccc(CNCc2cc3c(C(C)(C)C)nn(-c4ccccc4)c3[nH]c2=O)cc1,-11.3,-4.1,108.0*,-7.6,10.3,23.2,71.3*
COc1ccc(/C=N/N2C(=O)C3C4C=CC(CC4)C3C2=O)c(OC)c1 (stereo unspecified),-2.2,-0.3,-5.8,11.3,8.5,-6.8,.
Cc1ccc2nsnc2c1NC(=O)c1ccc(-c2cc(Cl)ccc2Cl)o1,12.1,1.9,100.6*,-21.6,1.5,0.5,61.6
CCOc1ccc(/C=N/N2C(=O)C(CC(=O)Nc3ccc(F)cc3F)SC2=NC)cc1OC (stereo unspecified),-13.2,3.4,106.4*,-1.1,.,2.0,14.5
CN1CCc2c(sc(NC(=O)c3cc4cc([N+](=O)[O-])ccc4s3)c2C(N)=O)C1,-6.3,-1.1,101.3*,-35.9,-6.1,100.5*,132.3*
COc1ccccc1-c1nnc(SCC(=O)NCc2cccs2)n1N,1.1,-2.7,-12.9,1.1,-8.6,1.6,.
COc1ccc(/C=C(/C(=O)c2cccs2)N2C=CC=CC2=C(C#N)C#N)cc1,8.6,-3.5,104.9*,-32.4,-8.1,0.2,108.8*
CCN(CC)S(=O)(=O)c1ccc(N2CCCC2)c(NC(=O)CC(C)(C)C)c1,.,-0.7,10.8,.,-19.8,.,.
CCN(CC)S(=O)(=O)c1ccc2c(c1)N(CC(=O)Nc1cccnc1Cl)C(=O)CO2,-2.5,-2.4,-17.6,5.3,4.3,0.4,.
CCCCCCN1C=CC(=C2C(=O)c3ccccc3C2=O)C=C1,-0.7,-3.6,98.6*,-30.0,-11.5,10.8,101.5*
O=C(CCCN1C(=O)/C(=C\c2ccccc2)SC1=S)Nc1ccc(O)cc1,-6.9,-3.4,97.6*,5.5,-6.5,39.0,18.4
